Test results reported in ChEMBL document CHEMBL1125581 (J Med Chem, 1991).
Blank lines part the entries; values can stand above or below the molecule they belong to.

Experiments:
[1] = target: T1, Muscarinic acetylcholine receptor M2 (Rattus norvegicus, UniProt P10980); test: Inhibition of binding of [3H]N-methylscopolamine to muscarinic acetylcholine receptor M2 of rat heart tissue membrane.; format: tissue-based
T1 sequence (P10980 whole entry): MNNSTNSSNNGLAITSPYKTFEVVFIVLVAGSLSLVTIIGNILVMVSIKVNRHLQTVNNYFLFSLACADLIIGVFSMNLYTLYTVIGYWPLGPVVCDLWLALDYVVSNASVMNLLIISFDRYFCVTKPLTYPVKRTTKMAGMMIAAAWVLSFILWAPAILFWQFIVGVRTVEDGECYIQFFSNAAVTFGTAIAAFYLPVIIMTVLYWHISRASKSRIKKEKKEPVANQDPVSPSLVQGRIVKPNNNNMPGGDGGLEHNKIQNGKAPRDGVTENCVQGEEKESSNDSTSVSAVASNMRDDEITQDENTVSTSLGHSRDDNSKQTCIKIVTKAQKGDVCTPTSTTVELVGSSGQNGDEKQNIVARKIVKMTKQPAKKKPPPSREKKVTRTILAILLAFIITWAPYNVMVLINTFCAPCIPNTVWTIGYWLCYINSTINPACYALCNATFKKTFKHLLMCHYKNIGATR
Procedure, shortened: (§1)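 Rat heart membranes (150–300 μg protein) incubated 90 min at 37 °C in DMEM-Hepes with 0.5 nM [3H]NMS and varied unlabeled analogue concentrations. Bound radioligand collected by rapid GF/B filtration, washed with ice-cold 0.9% NaCl, and scintillation counted. Nonspecific binding with 1 μM atropine subtracted. Ki values come from one to three determinations, each in triplicate.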

[2] = target: T2, Muscarinic acetylcholine receptor M3 (Rattus norvegicus, UniProt P08483); test: Compound was tested for the inhibition of binding of [3H]N-Methyl-scopolamine to mmuscarinic acetylcholine receptor M3 of transfected rat A9L cells; format: cell-based
Procedure, shortened: (§2)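 Confluent A9L (transfected m1/m3) or NG108-15 (m4) cultures were lysed in 2 mM Tris-HCl pH 7.1/1 mM EDTA, 30 min, 2 °C, then homogenized. Crude membranes were spun at 50000g. Membranes (150–300 μg protein) were incubated with 0.5 nM [3H]NMS and varied analogue in DMEM-Hepes for 90 min at 37 °C, then filtered. Nonspecific binding was set with 1 μM atropine. Ki values are from 1–3 triplicate determinations.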

[3] = target: T3, Muscarinic acetylcholine receptor M1 (Rattus norvegicus, UniProt P08482); test: Inhibition of binding of [3H]N-methylscopolamine to muscarinic acetylcholine receptor M1 of transfected rat A9L cells.; format: cell-based
T3 sequence (P08482 whole entry): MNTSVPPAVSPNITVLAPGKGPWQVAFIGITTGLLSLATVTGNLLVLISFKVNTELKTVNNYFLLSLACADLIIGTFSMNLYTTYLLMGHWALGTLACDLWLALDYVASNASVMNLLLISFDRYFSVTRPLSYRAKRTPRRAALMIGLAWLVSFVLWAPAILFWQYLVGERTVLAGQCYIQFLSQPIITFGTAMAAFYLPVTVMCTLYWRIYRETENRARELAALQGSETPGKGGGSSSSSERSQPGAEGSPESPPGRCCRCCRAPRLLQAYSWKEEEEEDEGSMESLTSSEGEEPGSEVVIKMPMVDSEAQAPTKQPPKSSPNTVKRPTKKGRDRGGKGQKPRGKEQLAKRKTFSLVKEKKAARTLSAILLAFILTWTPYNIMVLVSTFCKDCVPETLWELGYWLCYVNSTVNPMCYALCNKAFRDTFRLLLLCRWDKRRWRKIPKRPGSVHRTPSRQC

[4] = target: T4, Muscarinic acetylcholine receptor M4 (Rattus norvegicus, UniProt P08485); test: Inhibition of binding of [3H]N-Methyl-scopolamine to muscarinic acetylcholine receptor M4 of rat […] NG108-15 cells; format: cell-based
T4 sequence (P08485 whole entry): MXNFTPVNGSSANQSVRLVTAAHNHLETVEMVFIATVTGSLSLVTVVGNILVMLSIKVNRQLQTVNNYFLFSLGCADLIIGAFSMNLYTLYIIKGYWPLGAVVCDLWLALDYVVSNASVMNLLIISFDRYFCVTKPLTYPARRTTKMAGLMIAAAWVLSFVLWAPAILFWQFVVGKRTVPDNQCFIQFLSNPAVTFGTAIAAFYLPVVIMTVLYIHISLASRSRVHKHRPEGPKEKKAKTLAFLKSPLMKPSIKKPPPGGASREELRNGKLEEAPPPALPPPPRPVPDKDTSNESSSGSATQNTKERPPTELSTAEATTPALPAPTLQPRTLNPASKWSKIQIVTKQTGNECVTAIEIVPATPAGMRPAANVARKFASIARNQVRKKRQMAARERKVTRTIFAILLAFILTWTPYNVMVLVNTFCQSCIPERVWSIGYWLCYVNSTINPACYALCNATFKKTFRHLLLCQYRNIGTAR

[5] = target: T1, Muscarinic acetylcholine receptor M2; test: The compound was tested for the inhibition of binding of [3H]N-Methyl-scopolamine to muscarinic acetylcholine receptor M2 of rat heart tissue membranes.; format: cell membranes, Membrane; procedure, shortened: as §1
[6] = target: T3, Muscarinic acetylcholine receptor M1; test: The compound was tested for the inhibition of binding of [3H]N-Methyl-scopolamine to muscarinic acetylcholine receptor M1 of transfected A9L cells.; format: cell-based; procedure, shortened: as §2
[7] = target: T4, Muscarinic acetylcholine receptor M4; test: Inhibition of binding of [3H]N-Methyl-scopolamine to Muscarinic acetylcholine receptor M4 of NG108-15 cells.; format: cell-based; procedure, shortened: as §2
[8] = target: T1, Muscarinic acetylcholine receptor M2; test: Inhibition of binding of [3H]N-Methyl-scopolamine to Muscarinic acetylcholine receptor M2 of rat heart tissue membranes.; format: cell membranes, Membrane; procedure, shortened: as §1
[9] = target: T2, Muscarinic acetylcholine receptor M3; test: The compound was tested for the inhibition of binding of [3H]N-Methyl-scopolamine to Muscarinic acetylcholine receptor M3 of transfected A9L cells.; format: cell-based
Procedure, shortened: (§3)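 Crude membranes (150–300 μg protein) were incubated 90 min at 37 °C in DMEM-Hepes with 0.5 nM [3H]NMS and a range of unlabeled analogue concentrations. Incubation was stopped by rapid GF/B filtration, followed by ice-cold 0.9% NaCl washes and scintillation counting. Nonspecific binding was defined with 1 μM atropine and subtracted. Ki came from one to three determinations, each run in triplicate.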

[10] = target: T3, Muscarinic acetylcholine receptor M1; test: Inhibition of binding of [3H]N-Methyl-scopolamine to Muscarinic acetylcholine receptor M1 of transfected A9L cells.; format: cell-based; procedure, shortened: as §2
[11] = target: T1, Muscarinic acetylcholine receptor M2; test: The compound was tested for the inhibition of binding of [3H]N-Methyl-scopolamine to muscarinic acetylcholine receptor M2 of rat heart tissue membranes; format: cell membranes, Membrane; procedure, shortened: as §3
[12] = target: T3, Muscarinic acetylcholine receptor M1; test: The compound was tested for the inhibition of binding of [3H]N-Methyl-scopolamine to muscarinic acetylcholine receptor M1r of transfected A9L cells.; format: cell-based; procedure, shortened: as §3
[13] = target: T2, Muscarinic acetylcholine receptor M3; test: The compound was tested for the inhibition of binding of [3H]N-Methyl-scopolamine to muscarinic acetylcholine receptor M3 of transfected A9L cells.; format: cell-based; procedure, shortened: as §3

T2 sequence (P08483 whole entry): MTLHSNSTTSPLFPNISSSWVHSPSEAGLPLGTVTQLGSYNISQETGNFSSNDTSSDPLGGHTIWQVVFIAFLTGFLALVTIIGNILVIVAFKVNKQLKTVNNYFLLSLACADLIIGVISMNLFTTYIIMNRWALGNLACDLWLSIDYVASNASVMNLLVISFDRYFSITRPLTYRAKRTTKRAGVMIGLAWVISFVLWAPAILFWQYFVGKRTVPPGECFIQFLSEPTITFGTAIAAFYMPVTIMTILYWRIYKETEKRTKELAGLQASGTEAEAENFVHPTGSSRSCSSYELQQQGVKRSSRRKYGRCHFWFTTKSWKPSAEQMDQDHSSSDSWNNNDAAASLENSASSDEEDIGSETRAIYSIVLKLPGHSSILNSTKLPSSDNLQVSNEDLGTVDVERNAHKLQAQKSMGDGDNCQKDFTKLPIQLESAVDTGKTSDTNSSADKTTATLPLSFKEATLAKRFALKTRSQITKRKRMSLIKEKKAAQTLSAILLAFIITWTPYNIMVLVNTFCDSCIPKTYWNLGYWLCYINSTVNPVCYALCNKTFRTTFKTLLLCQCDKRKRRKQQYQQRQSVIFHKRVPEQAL

Ki [1]: 2650 nM | Ki [2]: 4020 nM | Ki [3]: 2840 nM | Ki [4]: 2940 nM
SMILES: CNC(=O)c1ccc(CN2CCN(CC(=O)N3c4ccccc4C(=O)Nc4cccnc43)CC2)cc1

Ki [5]: 8000 nM | Ki [6]: 7700 nM
SMILES: CCN1C(=O)c2ccccc2N(C(=O)CN2CCN(C)CC2)c2ncccc21

SMILES: O=C1Nc2cccnc2N(C(=O)CN2CCN(CCCl)CC2)c2ccccc21
Ki [7]: 130 nM | Ki [8]: 210 nM | Ki [9]: 78 nM | Ki [10]: 52 nM

SMILES: CN1CCN(CC(=O)N2c3cc(CO[Si](C)(C)C(C)(C)C)ccc3C(=O)Nc3cccnc32)CC1
Ki [11]: 4400 nM | Ki [12]: > 30000 nM | Ki [13]: > 30000 nM
